Results reported in ChEMBL document CHEMBL1121994, “Ammonium 7H-purin-6-yl 1-Thio-beta-D-glucopyranosiduronate, a latent, selective anticancer agent” (J Med Chem, 1982).

What was measured:
Assay type in all cases: ADME
Bos taurus [1] = species on record: Bos taurus; assay: Michaelis constant for hydrolysis catalyzed by Bovine Liver beta-Glucuronidase at pH 5.58; settings: cattle
How it was run: (§1)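 Bovine β-glucuronidase in 0.1 M potassium acetate buffer, μ = 0.1 M (KCl), 30 °C. Substrate 4.0×10⁻⁴ to 4.8×10⁻³ M final. Enzyme (30 FU; 42 000 FU when substrate was given in Me₂SO) was added after 20 min; at pH 3.38 the substrate was also added after 20 min. Initial rates came from ΔA/min at 324 nm (Δε = 2×10⁴ M⁻¹cm⁻¹), in duplicate. Vmax was normalized per Fishman unit.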

Bos taurus [2] = species on record: Bos taurus; assay: Michaelis constant for hydrolysis catalyzed by Bovine Liver beta-Glucuronidase at pH 4.7; settings: cattle; how it was run: as §1
[3] = Maximum velocity was determined at pH 5.58; how it was run: as §1
[4] = Maximum velocity was determined at pH 4.7; how it was run: as §1
Bos taurus [5] = species on record: Bos taurus; assay: Michaelis constant for hydrolysis catalyzed by Bovine Liver beta-Glucuronidase at pH 4.40; settings: cattle, pH 4.4; how it was run: as §1
[6] = Maximum velocity was determined at pH 4.4; how it was run: as §1
[7] = Maximum velocity was determined at pH 3.38; how it was run: as §1
Bos taurus [8] = species on record: Bos taurus; assay: Michaelis constant for hydrolysis catalyzed by Bovine Liver beta-Glucuronidase at pH 3.38; settings: cattle; how it was run: as §1
[9] = Maximum velocity was determined at pH 4.40; settings: pH 4.4; how it was run: as §1

Row | Vmax / Km (Bos taurus [1]) | Vmax / Km (Bos taurus [2]) | Vmax [3] | Vmax [4] | Vmax / Km (Bos taurus [5]) | Vmax [6] | Vmax [7] | Vmax / Km (Bos taurus [8]) | Vmax [9] | Structure (SMILES)
1 | 1.04e-8 | 1.06e-8 | 8.8e-11 | 9.85e-11 | 1.06e-8 | 1.24e-10 | 7.85e-11 | 8.8e-9 | – | NC(=O)C1OC(Sc2[nH]cnc3ncnc2-3)C(O)C(O)C1O (stereo unspecified)
2 | 0.0000951 | 0.000297 | 2.18e-8 | 3.92e-8 | 0.000409 | – | 3.73e-8 | 0.000659 | 3.95e-8 | N.O=C(O)C1OC(Sc2[nH]cnc3ncnc2-3)C(O)C(O)C1O (stereo unspecified)
